This note sets out measurements from paper PMC7950731 (Cell reports, 2019).

Common to all, as to test: TR-FRET of indisulam-induced ternary complex
What all share (assay type): binding
In general terms: In TR-FRET formats the signal depends on donor and acceptor labels being close together.

For one experiment, the target named is RBM39 (Homo sapiens, UniProt Q14498+Q66K64). Summed up: (§1)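 Purified His-DCAF15–DDB1–DDA1 (SF9 co-expression) and RBM39 aa 250–330-3xFLAG (E. coli, His tag TEV-cleaved), each 0.1 μM final, with 1 nM Eu-anti-6xHis donor and 5 ng/μL anti-FLAG-XL665 acceptor. Test compound titrated, 5 min at room temperature. Excitation 360 nm; 665/620 nm ratio. Run in triplicate; EC50 from four-parameter fit.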

A further experiment deals with RBM23 (Homo sapiens, UniProt Q66K64+Q86U06).
In the next experiment the target is DCAF15 (Homo sapiens, UniProt Q14498+Q66K64). Summed up: as §1

What is called EC50 is the concentration giving half of the maximal effect. Turning to `NS(=O)(=O)c1ccc(S(=O)(=O)Nc2cccc3c(Cl)c[nH]c23)cc1` [indisulam], the EC50 amounted to 2270 nM on RBM39, 2580 nM on RBM23 and 2270 nM on DCAF15.
